From publication PMC12840579 (Biomedicine & pharmacotherapy = Biomedecine & …, 2025) come the findings set out here.

The target in one assay is T1, ADAM10 (Homo sapiens, UniProt O14672).
T1 sequence (O14672 214-748): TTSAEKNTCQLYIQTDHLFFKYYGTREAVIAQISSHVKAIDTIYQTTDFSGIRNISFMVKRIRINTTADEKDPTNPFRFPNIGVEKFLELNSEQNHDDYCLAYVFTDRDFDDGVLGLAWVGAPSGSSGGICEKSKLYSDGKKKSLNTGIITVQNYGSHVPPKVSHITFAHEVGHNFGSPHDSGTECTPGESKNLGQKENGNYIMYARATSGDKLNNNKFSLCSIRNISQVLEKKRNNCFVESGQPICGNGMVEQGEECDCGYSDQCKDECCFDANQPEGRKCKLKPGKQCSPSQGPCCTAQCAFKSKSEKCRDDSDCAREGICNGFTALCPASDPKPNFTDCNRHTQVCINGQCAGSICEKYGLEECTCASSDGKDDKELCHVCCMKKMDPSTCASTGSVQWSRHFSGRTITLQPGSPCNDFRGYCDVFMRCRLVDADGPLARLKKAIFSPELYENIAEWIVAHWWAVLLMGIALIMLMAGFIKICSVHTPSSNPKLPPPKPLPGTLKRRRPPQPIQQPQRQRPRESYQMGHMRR
Description: ADAM10 fluorogenic proteolytic activity assay. The format is biochemical. The note with it: GM6001 10 μM. The gist of the method: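 Recombinant ADAM10 from a fluorogenic assay kit, pre-incubated with test compound at the indicated concentrations for 30 min at room temperature, then substrate added. Substrate cleavage read by fluorescence (ex 485 nm, em 530 nm). GM6001 was the positive control. Triplicate runs, mean ± SEM (n = 3).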

The target in a further assay is ADAM17 (Homo sapiens, UniProt P78536). Description: ADAM17 fluorogenic proteolytic activity assay. The format is biochemical. Conditions: GM6001 10 μM.
Chain of ADAM17 (P78536 215-824): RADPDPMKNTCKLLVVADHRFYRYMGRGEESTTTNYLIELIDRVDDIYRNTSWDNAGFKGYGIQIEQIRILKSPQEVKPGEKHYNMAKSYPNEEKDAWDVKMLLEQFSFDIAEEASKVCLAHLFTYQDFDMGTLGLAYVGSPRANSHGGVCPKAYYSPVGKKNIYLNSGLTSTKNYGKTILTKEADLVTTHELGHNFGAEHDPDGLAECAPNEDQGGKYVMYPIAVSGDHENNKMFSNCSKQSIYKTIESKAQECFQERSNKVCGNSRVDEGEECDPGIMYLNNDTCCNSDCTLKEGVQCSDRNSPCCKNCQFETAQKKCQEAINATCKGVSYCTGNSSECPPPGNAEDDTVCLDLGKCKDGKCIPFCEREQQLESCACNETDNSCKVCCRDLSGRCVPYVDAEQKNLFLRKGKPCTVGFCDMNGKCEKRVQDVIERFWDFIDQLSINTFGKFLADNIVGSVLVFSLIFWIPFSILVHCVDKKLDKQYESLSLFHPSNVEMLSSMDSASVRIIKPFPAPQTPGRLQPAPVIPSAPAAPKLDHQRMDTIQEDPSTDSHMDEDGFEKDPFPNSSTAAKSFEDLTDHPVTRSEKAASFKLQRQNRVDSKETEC
Assay [1] has as its system wild-type HEK293 cells lacking TREM2/DAP12 expression. Description: Intracellular calcium measurement. In kind it is cell-based, human. The procedure, abridged: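 Wild-type HEK293 cells lacking TREM2/DAP12 were grown in 96-well clear-bottom black plates. They were loaded for 1 h with Fluo-4 NW dye in 100 μL assay buffer, then test compound was added. Fluorescence was captured on an automated imaging system. Ionomycin served as the control for intact calcium signalling.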
(Calcium flux is commonly read through the fluorescence of an indicator in the cells.)

Assay [2] relates to TREM2 signaling (SYK phosphorylation Y525/526) in HEK293-hTREM2/DAP12 cells. The assay can be described thus: Phospho-SYK AlphaLISA in HEK293-hTREM2/DAP12 cells. The format is cell-based, human. The procedure, abridged: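 HEK-hTREM2/DAP12 cells were seeded at 5 × 10⁴ per well in DMEM with 10% FBS and held 24 h at 37 °C, 5% CO2. Medium was replaced with compound in complete medium, DMSO as vehicle. Time course: 25 μM for 5, 15, 30 or 60 min. Dose series: 5–100 μM final for 60 min. Kit-lysed cells were assayed for pSYK Y525/526 by two-antibody bead AlphaLISA; 3 independent experiments, n=6 per condition, mean ± SEM.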
On the technique in general: Bead proximity is the source of the signal in Alpha formats.

For assay [3], the system named is BV2 murine microglial cells. Description: Phagocytosis assay with fluorescent latex beads. The note with it: 25 μM, 30 min before beads (30 min). The format is cell-based. The gist of the method:
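Murine BV2 microglia were serum-starved, then exposed to 25 μM test compound or DMSO vehicle for 30 min. Green fluorescent latex beads were added for a further 30 min at 37 °C. Cells were washed with ice-cold PBS, fixed in 4% PFA, immunostained for IBA1 and imaged by fluorescence microscopy. A phagocytic cell was an IBA1+ cell with ≥1 internalised bead, expressed as % of vehicle; mean ± SEM (n = 3).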

Setting [4] is: 25 μM, time-course 5-60 minutes.

Consider `CNC(=O)[C@H](Cc1c[nH]c2ccccc12)NC(=O)[C@@H](CC(=O)NO)CC(C)C` [GM6001], for which, on ADAM10, the “effect on ADAM10 protease activity (positive control)” value was “potently inhibited”. Also, the “effect on ADAM17 protease activity (positive control)” value on ADAM17 is listed as “potently inhibited”.

Take `C[C@H](CCC(=O)O)C[C@H](C)C[C@H](C)C(=O)/C=C(\O)[C@H](C)C[C@H](C)C/C=C/[C@@H](C)[C@@H](O)[C@@H](C)[C@@H](O)C[C@@H]1CC[C@@](C)([C@H]2CC[C@@](C)([C@@H](C)O)O2)O1` [ionomycin]: in assay [1] (ionomycin 10 μM), the “calcium response in wild-type cells” value is reported as ~ 8 fold.

Turning to VG-3927, in assay [1] (VG-3927 30 μM), the “calcium mobilization in wild-type cells” value is “neither VG-3927 (30 μM) nor As48 (100 μM) elicited any detectable calcium mobilization”. For the same compound, in assay [2] (setting [4]), the “time at which SYK phosphorylation is first detected” value turned out to be 5 min and the “time of peak SYK phosphorylation” value stood at 60 min. Also, in assay [2] (60 minutes treatment, 5-100 μM), the “concentration of maximal SYK phosphorylation” value was determined as 25 µM and the “lowest concentration with SYK phosphorylation” value worked out at 5 µM. Further, the “increase in proportion of phagocytic cells vs vehicle” value in assay [3] is given as “approximately 45%”.
